What was measured:
Estrogen receptor [1] = molecular target: T1, Estrogen receptor (Homo sapiens, UniProt P03372); test: Displacement of fluorescent labelled fluormone ES2 from human recombinant GST tagged ER alpha LBD ( 282 to 595 residues) expressed in baculovirus infected insect cells incubate for 20 mins measured after 1 hr by TR-FRET Lanthascreen assay
T1 sequence (P03372 whole entry): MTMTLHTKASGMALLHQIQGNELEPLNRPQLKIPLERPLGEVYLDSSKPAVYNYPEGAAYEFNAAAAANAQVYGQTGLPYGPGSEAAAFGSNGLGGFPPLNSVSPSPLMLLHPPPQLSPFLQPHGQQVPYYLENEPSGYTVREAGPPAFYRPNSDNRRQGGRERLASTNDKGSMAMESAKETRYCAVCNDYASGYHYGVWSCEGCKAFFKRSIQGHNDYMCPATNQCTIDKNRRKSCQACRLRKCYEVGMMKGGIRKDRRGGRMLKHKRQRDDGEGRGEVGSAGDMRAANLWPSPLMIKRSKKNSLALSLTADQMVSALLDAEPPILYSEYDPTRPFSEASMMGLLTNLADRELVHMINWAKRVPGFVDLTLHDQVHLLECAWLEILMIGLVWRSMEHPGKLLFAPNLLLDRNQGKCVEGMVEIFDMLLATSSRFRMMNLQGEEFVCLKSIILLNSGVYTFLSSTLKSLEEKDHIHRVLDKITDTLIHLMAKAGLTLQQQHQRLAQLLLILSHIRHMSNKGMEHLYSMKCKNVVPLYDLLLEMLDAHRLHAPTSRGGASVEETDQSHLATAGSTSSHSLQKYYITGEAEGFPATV
Procedure, shortened: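 ER binding was reported as n ≥ 2 determinations, with SEM within 0.3 log units.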

Estrogen receptor [2] = molecular target: T1, Estrogen receptor; test: Induction of ERalpha degradation in human MCF7 cells incubated for 18 to 22 hrs by immuno-fluorescence assay; type: cell-based
[3] = molecular target: T2, Estrogen receptor (Homo sapiens) (UniProt P03372); test: Induction of ERalpha degradation in human MCF7 cells at 0.1 uM incubated for 18 to 22 hrs immuno-fluorescence assay relative to control; type: cell-based
T2 sequence (whole entry): T1 sequence (P03372 whole entry)

[4] = Lipophilicity, log D of compound at pH 7.4 by shake-flask method; type: physicochemical; settings: buffer
Procedure, shortened: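 logD at pH 7.4 was measured by the shake-flask method.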

[5] = Fraction unbound in human plasma by equilibrium dialysis method; type: ADME, cell-free
Procedure, shortened: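 Binding was measured by equilibrium dialysis in 10% human plasma, with compound added from a DMSO stock.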

[6] = Intrinsic clearance in rat hepatocytes assessed rate of metabolism per 10^6 cells; type: ADME, cell-based, Hepatocyte; settings: read-out: CLH
Procedure, shortened: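 Compound from a DMSO stock was incubated with isolated rat hepatocytes diluted to 1 × 10^6 cells/mL. Rate of metabolism is expressed in μL/min/10^6 cells.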

[7] = Intrinsic clearance in human microsome assessed as rate of metabolism; type: ADME; settings: microsomes
Procedure, shortened: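 Compound from a DMSO stock was incubated with human liver microsomes. Rate of metabolism is expressed in μL/min/mg.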

[8] = Efflux ratio of intrinsic permeability from basolateral to apical side over apical to basolateral side in human Caco2 cells at 7.4:7.4 apical: basolateral pH at 10 uM; type: ADME, cell-based; settings: Caco-2, pH 7.4
[9] = molecular target: T2, Estrogen receptor (Homo sapiens); test: Induction of ERalpha degradation in human MCF7 cells at 0.1 uM incubated for 18 to 22 hrs Western blot analysis relative to fulvestrant; type: cell-based
Procedure, shortened: (§1)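 Western blot read-out of ERα protein loss in MCF-7 and CAMA-1 breast cancer cells treated with compound at 0.1 μM. Degradation expressed as percentage relative to fulvestrant.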

[10] = molecular target: T2, Estrogen receptor (Homo sapiens); test: Induction of ERalpha degradation in human CAMA-1 cells at 0.1 uM incubated for 18 to 22 hrs Western blot assay relative to fulvestrant; type: cell-based; procedure, shortened: as §1
[11] = Clearance in rat plasma at 0.5 mg/kg, iv and 1 mg/kg, po; type: ADME, organism-based
Procedure, shortened: (§2)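 Rats were given 0.5 mg/kg IV in 5% DMSO:95% hydroxylpropyl β-cyclodextrin or 10% DMA:90% Captisol, and 1 mg/kg orally as a 0.1% HMPC/tween suspension or a 10% DMSO:90% cyclodextrin solution. Plasma clearance, Vdss and half-life came from the IV arm; AUC came from the oral arm; bioavailability F (%) was also reported.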

[12] = Volume of distribution at steady state in rat at 0.5 mg/kg or 1 mg/kg, […]; type: ADME, organism-based; settings: in vivo
[13] = Half-life in rat at 0.5 mg/kg, iv; type: ADME, organism-based; settings: in vivo; procedure, shortened: as §2
[14] = AUC in rat at 1 mg/kg, po; type: ADME, organism-based; parameters: dose 1 mg/kg; settings: in vivo; procedure, shortened: as §2
[15] = Oral bioavailability in rat at 1 mg/kg; type: ADME, organism-based; settings: in vivo; procedure, shortened: as §2

Compound | IC50 (Estrogen receptor [1]) [nM] | IC50 (Estrogen receptor [2]) [nM] | Activity [3] [%] | logD [4] | fraction unbound [5] | hepatocyte CLint [6] [µL/min/1e6 cells] | microsomal CLint [7] [µL/min/mg] | efflux ratio at 10 µM [8] | Activity [9] [%] | Activity [10] [%] | clearance [11] [mL/min/kg] | Vdss [12] [L/kg] | half-life [13] [h] | AUC [14] [µM·h] | bioavailability [15] [%]
C[C@@H]1Cc2c(ccc3[nH]ncc23)[C@@H](c2ncc(NC3CN(CCCF)C3)cc2F)N1CC(F)(F)F | 2 | 0.251 | 98 | 3 | 0.16 | 24 | 19 | 7 | 96 | 98 |  |  |  |  | 
C[C@@H]1Cc2c(ccc3[nH]ncc23)[C@@H](c2ccc(NC3CN(CCCF)C3)cn2)N1CC(F)F |  |  | 99 |  |  |  | 28 |  |  |  |  |  |  |  | 
C[C@@H]1Cc2c(ccc3[nH]nc(F)c23)[C@@H](c2ncc(NC3CN(CCCF)C3)cc2F)N1CC(F)(F)F | 1.26 |  | 99 |  | 0.054 | 10 | 34 | 1.4 |  |  | 24 | 17 | 9.6 | 0.76 | 60
C[C@@H]1Cc2c(cc(F)c3[nH]ncc23)[C@@H](c2ccc(NC3CN(CCCF)C3)cn2)N1CC(F)(F)F | 0.501 | 0.2 | 98 | 3.2 | 0.14 | 20 | 19 |  |  |  |  |  |  |  | 
C[C@@H]1Cc2c(ccc3[nH]ncc23)[C@@H](c2ccc(NC3CN(CCCF)C3)c(F)n2)N1CC(F)(F)F |  |  | 98 | 3 | 0.16 | 36 | 20 |  |  |  | 65 | 7.7 | 1.9 | 0.22 | 34
COc1cc2[nH]ncc2c2c1[C@@H](c1ccc(NC3CN(CCCF)C3)cn1)N(CC(F)(F)F)[C@H](C)C2 | 501 | 2.51 | 40 | 2.4 | 0.32 | 6 | 26 |  |  |  |  |  |  |  | 
C[C@@H]1Cc2c(c(F)cc3[nH]ncc23)[C@@H](c2ccc(NC3CN(CCCF)C3)cn2)N1CC(F)(F)F | 15.8 | 5.01 | 95 | 2.7 | 0.19 | 11 | 8 |  |  |  |  |  |  |  | 
FCCCN1CC(Nc2ccc([C@@H]3c4ccc5[nH]ncc5c4C[C@@H](C(F)F)N3CC(F)F)nc2)C1 |  |  | 97 |  | 0.28 | 32 | 34 |  |  |  |  |  |  |  | 
C[C@@H]1Cc2c(ccc3[nH]nc(F)c23)[C@@H](c2ccc(NC3CN(CCCF)C3)c(F)n2)N1CC(F)(F)F | 1 | 0.0501 | 99 |  | 0.068 | 10 | 44 |  |  |  |  |  |  |  | 
C[C@@H]1Cc2c(c(O)cc3[nH]ncc23)[C@@H](c2ccc(NC3CN(CCCF)C3)cn2)N1CC(F)(F)F | 39.8 | 126 | > 80 | 2.3 |  | 11 | 5 |  |  |  |  |  |  |  | 
C[C@@H]1Cc2c(ccc3[nH]ncc23)[C@@H](c2ccc(NC3CN(CCCF)C3)cn2)N1CC(F)(F)F [CAMIZESTRANT] |  |  | 99 | 2.9 |  |  | 12 |  | 95 | 98 |  |  |  |  | 
C[C@@H]1Cc2c(ccc3[nH]ncc23)[C@@H](c2ncc(NC3CN(CCCF)C3)cc2F)N1CC(F)(F)CF |  |  | 98 |  |  | 55 | 26 |  |  |  |  |  |  |  | 
